Laboratory results as given in article PMC9037209 (Journal of Enzyme Inhibition and Medicinal Chemistry, 2022).
Values after ≈ are worked out from the molar mass of the structure shown. Values joined by “and” are separate entries in the source; they are usually repeats but may differ in a detail not shown here. Identical values can stand only once. “Also recorded” adds a separate entry of the source. Like-named read-outs stand apart in the source and are kept apart here. Marks after values point to notes of the source that are not given here.

Legend:
[1] = biological target: PNP from Helicobacter pylori strain 26695 (HpPNP) (Helicobacter pylori, UniProt P56463); assay: Inhibition of H. pylori PNP, direct spectrophotometric phosphorolysis assay; type: biochemical; settings: m7Guo variable substrate, 50 mM phosphate; for inhibition model describing the data: model chosen by F test / AIC; for alpha = Kiu/Kic: mixed inhibition model, 25 °C, pH 7.0
H. pylori strain 26695 [2] = assay: Minimal inhibitory concentration; type: cell-based, Helicobacter pylori
Summary of the method: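 Strain ATCC 26695 revived from glycerol stock on BHI agar with 10% FBS and 1% selective supplement. Twofold compound dilutions (DMSO or water stocks) mixed 1:1 with inoculated double-strength BHI (20% FBS, 2% supplement; ~0.05 OD600, 4×10^4 CFU/mL final). Shaken at 120 rpm, 37 °C, microaerophilic; OD600 read at 0, 4, 8 and 24 h. Viability checked with Christensen's urea broth (4 h, aerobic, 37 °C). MIC taken at ≥90% inhibition; triplicates, kanamycin and DMSO controls.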

[3] = Solubility: concentration of dissolved inhibitor in filtered supernatants; type: physicochemical; settings: for solubility: water, kinetic from dmso stock; for maximal tested concentration of the fully dissolved compound: in the cell culture experiment, filtered supernatant
Summary of the method: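 DMSO stocks (10 mM) diluted with water to the planned concentrations. Precipitate removed with sterile 0.22 µm syringe filters. Dissolved concentration in the filtrate measured by UV absorbance: ε261 10,900 M−1 cm−1 for the 6-benzyloxy analogue, ε299 18,000 M−1 cm−1 for 6-benzylthio analogues.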

H. pylori PNP = settings: read-out: inhibition constant; competitive vs. nucleoside substrate; cited from earlier work
H. pylori strain 26695 [4] = settings: cited from earlier work
H. pylori 26695 strain = assay: Checkerboard assay of 6BnS-2Cl-Pu with metronidazole; type: cell-based, Helicobacter pylori; settings: single agent, concentration giving about 90% inhibition or more
Summary of the method: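 Sub-MIC checkerboard against strain 26695 with metronidazole (range chosen from the EUCAST MIC). Test-compound gradient 3.0–10.0. Single agents added at 2× and combinations at 4× each, with inoculated double-strength BHI (~0.05 OD600, 4×10^4 CFU/mL final). Shaken at 120 rpm, 37 °C, microaerophilic. […] FICI = MICA/MICa + MICB/MICb.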

[5] = Helicobacter pylori, 26695, 24 h

Sequence of PNP from Helicobacter pylori strain 26695 (HpPNP) (P56463 whole entry): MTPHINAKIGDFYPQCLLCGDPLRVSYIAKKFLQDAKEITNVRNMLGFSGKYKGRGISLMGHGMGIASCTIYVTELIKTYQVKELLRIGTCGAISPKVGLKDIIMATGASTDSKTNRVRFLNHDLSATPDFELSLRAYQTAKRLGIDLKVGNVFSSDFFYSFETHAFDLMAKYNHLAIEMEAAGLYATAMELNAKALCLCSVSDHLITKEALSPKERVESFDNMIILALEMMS

Row | Compound | inhibition model describing the data [1] | alpha = Kiu/Kic [1] | MIC (H. pylori strain 26695 [2]; [5]) | solubility [3] | other results
1 | Clc1nc(Cl)c2[nH]cnc2n1 [2,6-diCl-Pu, 2,6-dichloropurine] | non-competitive | 1.17 ± 0.44 | 2500 µM (≈ 473 µg/mL) | 236 µg/mL and 1250 µM | MIC (H. pylori strain 26695 [2]; Helicobacter pylori, 26695): 2500 µM (≈ 473 µg/mL); solubility in water ([3]; 10 mM stock in milli-Q water and 2-fold dilutions, no precipitate): good solubility in water; also recorded: well soluble in water
2 | Clc1nc(OCc2ccccc2)c2[nH]cnc2n1 [6BnO-2Cl-Pu, 6-benzyloxy-2-chloropurine] | mixed inhibition model | 0.25 ± 0.12 | – | 25 µg/mL and 95 µM | maximal tested concentration of the fully dissolved compound [3]: 0.095 mM
3 | Clc1nc(SCc2ccccc2)c2[nH]cnc2n1 [6BnS-2Cl-Pu, 6-benzylthio-2-chloropurine] | probably a mixed type | 0.16 ± 0.15 | 69 µg/mL and 250 µM | 11.1 µg/mL and 40 µM | H. pylori 26695 cell culture growth inhibition (H. pylori strain 26695 [2]; solution prepared as 0.25 mM but partially precipitated): full inhibition; also recorded: Complete growth inhibition; maximal tested concentration of the fully dissolved compound [3]: 0.040 mM
4 | c1ccc(CSc2ncnc3nc[nH]c23)cc1 [6BnS-Pu, 6-benzylthiopurine] | non-competitive | 1.07 ± 0.27 | 48 µg/mL and 200 µM | 21 µg/mL and 85 µM | H. pylori 26695 strain growth inhibition (H. pylori strain 26695 [2]; prepared as 200 µM but partially precipitated): completely inhibited
5 | Nc1ncnc2c([C@@H]3O[C@H](CO)[C@@H](O)[C@H]3O)[nH]nc12 [Formycin A] | – | – | – | – | Ki (H. pylori PNP): 14 ± 1.7 µM
6 | NC[C@H]1O[C@H](O[C@H]2[C@H](O)[C@@H](O[C@H]3O[C@H](CO)[C@@H](O)[C@H](N)[C@H]3O)[C@H](N)C[C@@H]2N)[C@H](O)[C@@H](O)[C@@H]1O [kanamycin, Kanamycin] | – | – | – | – | % of H. pylori cell culture inhibition (H. pylori strain 26695 [2]; 25 µg/mL (52 µM), positive control, not the maximal solubility): 92–96%; MIC (H. pylori strain 26695 [4]): 0.5–64^f µg mL^−1; MIC (H. pylori strain 26695 [4]; converted from literature value): 1.1 to 132 µM
7 | Cc1ncc([N+](=O)[O-])n1CCO [metronidazole] | – | – | – | – | MIC taken for FICI calculation (H. pylori 26695 strain): 2 µg/mL; MIC (H. pylori strain 26695 [4]; EUCAST): 8^f µg mL^−1; MIC (H. pylori strain 26695 [4]; converted from EUCAST value): 47 µM (≈ 8.04 µg/mL)
